According to PMC4403237 (European journal of medicinal chemistry, 2014):

Key:
[1] = system: Hep3B human hepatoma cell line; test: MTT cell viability assay, Hep3B; format: cell-based; conditions: 48 h, read-out: IC50 Hep3B
In short: (§1)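 Logarithmically growing cells were used: HL-60 and NCI-H460 in RPMI-1640 with 10% FBS and L-glutamine; Hep3B in DMEM/F12 with 10% FBS; Detroit 551 in DMEM with 10% FBS and L-glutamine. Cells were exposed to a range of test compound concentrations or DMSO vehicle for 48 h at 37 °C, then incubated with MTT (1 mg/mL in PBS) for 2 h. Absorbance was read at 570 nm, corrected at 630 nm.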

[2] = system: HL-60 human leukemia cell line; test: MTT cell viability assay, HL-60; format: cell-based; conditions: HL-60, 48 h, read-out: IC50 HL-60
In short: as §1

[3] = system: Detroit 551 human skin fibroblast cell line; test: MTT cell viability assay, Detroit 551; format: cell-based; conditions: Detroit 551, 48 h, read-out: IC50 Detroit551
In short: as §1

[4] = system: NCI-H460 non-small cell lung cancer cell line; test: MTT cell viability assay, NCI-H460; format: cell-based; conditions: Homo sapiens, NCI-H460, 48 h, read-out: IC50 NCI-H460
In short: as §1

MDA-MB-435 melanoma = test: NCI-60 screen, MDA-MB-435; format: cell-based, human
Hep3B cells [5] = test: In vivo; format: cell-based, human; conditions: 1 μM, 24 h
In short: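 Hep3B cells were treated for 24 h with DMSO vehicle, 1 μM test compound, or 1 μM reference antimitotics. Cells were washed in ice-cold PBS and lysed 5 min at 37 °C in hypotonic buffer (20 mM Tris-HCl pH 6.8, MgCl2, EGTA, 0.5% IGEPAL, protease inhibitors), then spun 15,000 ×g for 10 min at 25 °C. Supernatant (soluble) and sonicated pellet (polymerized) fractions were western-blotted for α-tubulin, β-tubulin and β-actin.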

M14 melanoma = test: NCI-60 screen, M14; format: cell-based, human
[6] = system: NCI-60 human cancer cell line panel; test: NCI-60 human cancer cell line panel screen; format: cell-based; conditions: NCI-60 panel mean
Hep3B cells [7] = test: Cell cycle distribution by flow cytometry in Hep3B cells; format: cell-based, human; conditions: 24 h
In short: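 Hep3B cells were treated for 24 h with DMSO vehicle, test compound at 0.1, 0.3, 1 or 3 μM, or 1 μM reference antimitotics (vinblastine, colchicine, paclitaxel). Cells were stained with propidium iodide and analysed by flow cytometry. Data are mean ± SEM of three independent experiments.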

K562 leukemia = test: NCI-60 screen, K562; format: cell-based, human
SW-620 colon cancer = test: NCI-60 screen, SW-620; format: cell-based, human
SR leukemia = test: NCI-60 screen, SR; format: cell-based, human
[8] = system: NCI-H522 non-small cell lung cancer; test: NCI-60 screen, NCI-H522; format: cell-based, human; conditions: NCI-522 non-small cell lung cancer
Hep3B cells [9] = test: Western blot of caspase and PARP cleavage in Hep3B cells; format: cell-based, human; conditions: 48 h treatment
Hep3B xenograft = Hep3B xenograft nude mice model; format: in vivo, Balb/c nude mice
In short: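 Male Balb/c nude mice (4–6 weeks, 18–20 g, SPF) received 2 × 10^6 Hep3B cells s.c. in the right flank. At tumor volume >100 mm3 (day 0), mice were grouped (n = 8). The water-soluble phosphate prodrug was given i.v. at 10, 20 or 40 mg/kg, five days/week for 3 weeks; doxorubicin i.v. served as reference. Tumor size (length × width² × 0.5) and body weight were recorded every 7 days to day 21; T/C was calculated.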

Row | Structure (SMILES) | IC50 [1] | IC50 [2] | IC50 [4] | IC50 [3] | other results
1 | COc1cccc(-c2cc(=O)c3c(C)ccnc3[nH]2)c1 [6a, 2-(3-Methoxyphenyl)-5-methyl-1,8-naphthyridin-4(1H)-one] | 130 nM | 30 nM | 180 nM | > 5000 nM | 
2 | COc1cccc(-c2cc(=O)c3cc(C)cnc3[nH]2)c1 [6b, 2-(3-Methoxyphenyl)-6-methyl-1,8-naphthyridin-4(1H)-one] | 120 nM | 60 nM | 140 nM | > 2500 nM | 
3 | COc1cccc(-c2cc(=O)c3cc(F)cnc3[nH]2)c1 [6e, 6-Fluoro-2-(3-methoxyphenyl)-1,8-naphthyridin-4(1H)-one] | 200 nM | 70 nM | 240 nM | > 5000 nM | 
4 | COc1cnc2[nH]c(-c3cccc4ccccc34)cc(=O)c2c1 [6h, 6-Methoxy-2-(naphthalen-1-yl)-1,8-naphthyridin-4(1H)-one] | 50 nM | 40 nM | 850 nM | > 25000 nM | 
5 | Cc1ccnc2[nH]c(-c3cccc(O)c3)cc(=O)c12 [7a, 2-(3-Hydroxyphenyl)-5-methyl-1,8-naphthyridin-4(1H)-one] | 170 nM | 30 nM | 200 nM | > 50000 nM | logGI50 (MDA-MB-435 melanoma): less than −7.00; tubulin content in cytoskeleton (polymerized) fraction (Hep3B cells [5]): decreased both α-tubulin and β-tubulin contents in the cytoskeleton fraction; logGI50 (M14 melanoma): less than −7.00; average logGI50 (MID) [6]: −6.30; cell population at G2/M phase (Hep3B cells [7]; 0.1-3 μM): significant cell population accumulation at G2/M phase in a concentration-dependent manner; sub-G1 phase population (Hep3B cells [7]): predominant increase in sub-G1 phase; logGI50 (K562 leukemia): less than −7.00; logGI50 (SW-620 colon cancer): less than −7.00; logGI50 (SR leukemia): less than −7.00; logGI50 [8]: less than −7.00; cleavage of caspases and PARP (Hep3B cells [9]): concentration-dependent increase in the cleavage of caspase-8, -9, -3, and PARP
6 | Cc1cnc2[nH]c(-c3cccc(O)c3)cc(=O)c2c1 [7b, 2-(3-Hydroxyphenyl)-6-methyl-1,8-naphthyridin-4(1H)-one] | 440 nM | 80 nM | 450 nM | > 2500 nM | 
7 | O=c1cc(-c2cccc(O)c2)[nH]c2ncc(Cl)cc12 [7d, 6-Chloro-2-(3-hydroxyphenyl)-1,8-naphthyridin-4(1H)-one] | 340 nM | 110 nM | 200 nM | > 100000 nM | 
8 | O=c1cc(-c2cccc(O)c2)[nH]c2ncc(F)cc12 [7e, 6-Fluoro-2-(3-hydroxyphenyl)-1,8-naphthyridin-4(1H)-one] | 380 nM | 140 nM | 700 nM | > 100000 nM | 
9 | O=c1cc(-c2cccc(F)c2)[nH]c2nccc(O)c12 [7f, 2-(3-Fluorophenyl)-5-hydroxy-1,8-naphthyridin-4(1H)-one] | 1820 nM | 820 nM | 2480 nM | > 100000 nM | 
10 | CC(=O)O[C@H]1C(=O)[C@@]2(C)[C@H]([C@H](OC(=O)c3ccccc3)[C@]3(O)C[C@H](OC(=O)[C@H](O)[C@@H](NC(=O)c4ccccc4)c4ccccc4)C(C)=C1C3(C)C)[C@]1(OC(C)=O)CO[C@@H]1C[C@@H]2O [Taxol, reference compound] | 500 nM | 2 nM | 5 nM |  | 
11 | Cc1ccnc2[nH]c(-c3cccc(OP(=O)(O)O)c3)cc(=O)c12 [compound 11, 3-(5-Methyl-4-oxo-1,4-dihydro-1,8-naphthyridin-2-yl)phenyl dihydrogen phosphate] |  |  |  |  | Hep3B inhibitory activity compared with doxorubicin (Hep3B xenograft; i.v. 20 mg/kg): exceeded that of 5 mg/kg doxorubicin; Hep3B tumor weight (Hep3B xenograft; i.v. 40 mg/kg): 78.6 % of the control; body weight changes (Hep3B xenograft; i.v. 10, 20, 40 mg/kg, during antitumor evaluation): no significant body weight changes; inhibition of Hep3B tumor growth (Hep3B xenograft; i.v. 10, 20 and 40 mg/kg/day, five days per week, three weeks): dose- and time-dependent inhibition of Hep3B tumor growth

Second part, led by results:

Row | IC50 [1] | IC50 [2] | IC50 [4] | Structure (SMILES) | IC50 [3] | other results
12 | 730 nM | 330 nM | 750 nM | COc1cccc(-c2cc(=O)c3c(C)cc(C)nc3[nH]2)c1 [6c, 2-(3-Methoxyphenyl)-5,7-dimethyl-1,8-naphthyridin-4(1H)-one] | > 50000 nM | 
13 | 100 nM | 30 nM | 100 nM | COc1cccc(-c2cc(=O)c3cc(Cl)cnc3[nH]2)c1 [6d, 6-Chloro-2-(3-methoxyphenyl)-1,8-naphthyridin-4(1H)-one] | > 50000 nM | 
14 | 20 nM | 20 nM | 50 nM | COc1cnc2[nH]c(-c3cccc(F)c3)cc(=O)c2c1 [6g, 2-(3-Fluorophenyl)-6-methoxy-1,8-naphthyridin-4(1H)-one] | > 10000 nM | 
15 | 90 nM | 40 nM | 160 nM | COc1cnc2[nH]c(-c3csc4ccccc34)cc(=O)c2c1 [6i, 2-(Benzo[b]thiophen-3-yl)-6-methoxy-1,8-naphthyridin-4(1H)-one] | > 10000 nM | 
16 | 680 nM | 290 nM | 1300 nM | Cc1cc(C)c2c(=O)cc(-c3cccc(O)c3)[nH]c2n1 [7c, 2-(3-Hydroxyphenyl)-5,7-dimethyl-1,8-naphthyridin-4(1H)-one] | > 100000 nM | 
17 | 160 nM | 80 nM | 860 nM | O=c1cc(-c2cccc(F)c2)[nH]c2ncc(O)cc12 [7g, 2-(3-Fluorophenyl)-6-hydroxy-1,8-naphthyridin-4(1H)-one] | > 100000 nM | 
18 | 460 nM | 480 nM | 1340 nM | O=c1cc(-c2cccc3ccccc23)[nH]c2ncc(O)cc12 [7h, 6-Hydroxy-2-(naphthalen-1-yl)-1,8-naphthyridin-4(1H)-one] | > 100000 nM | 
19 | 1070 nM | 570 nM | 390 nM | O=c1cc(-c2csc3ccccc23)[nH]c2ncc(O)cc12 [7i, 2-(Benzo[b]thiophen-3-yl)-6-hydroxy-1,8-naphthyridin-4(1H)-one] | 10000 nM | 
